The source made the active and inactive calls.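 Rule for the calls: active = cell viability under 70% at any tested concentration, a measure not printed in our tables; inactive = the rest.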
System: HEp-2 viability, luminescence cytotoxicity counter-screen
Test: HEp-2 viability loss, luminescent readout – cell-based, synthesized compounds, set 5, cytotoxicity control for RSV inhibitor project, dose response (AID 493090)
Summary of the method: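 Test system: HEp-2 human cell line, uninfected, for cytotoxicity / Times: compound exposure of cells for 6 days at 37 °C / Measured by: CellTiter-Glo luminescence / Measure: % viability vs cell controls, CC50 from constrained four-parameter fit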

SMILES	CC50
Cc1ncccc1NC(=O)[C@@H]1CCCN1S(=O)(=O)c1cccc2cccnc12	> 50 µM (inactive)
CC(=O)c1ccccc1NC(=O)[C@@H]1CCCN1S(=O)(=O)c1cccc2cccnc12	> 50 µM (inactive)
COCCCNC(=O)c1ccc(Cn2c(=O)c3ccccc3n(Cc3ccc(C)cc3)c2=O)cc1	> 50 µM (inactive)
CCOC(=O)c1ccc2[nH]c3c(c2c1)CN(C)CC3	> 50 µM (inactive)

Source: PubChem BioAssay AID493090 (Southern Research Specialized Biocontainment Screening …, 2011)
